Test results as given in ChEMBL document CHEMBL1137744, “Parallel synthesis, molecular modelling and further structure-activity relationship studies of new acylthiocarbamates as potent non-nucleoside HIV-1 reverse transcriptase inhibitors” (Eur J Med Chem, 2009).
Calls of active or inactive are those of the source. The calls are words filed in the database; no cut-off is given here.

What was measured:
[1] = tested on: Human immunodeficiency virus 1; experiment: Ratio of EC50 for HIV1 3B expressing reverse transcriptase Y181C mutant to EC50 for HIV1 3B; format: functional
How it was run: (§1)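 MT-4 cells infected with HIV-1 carrying the Y181C RT mutation, alongside wild-type virus. EC50 is the concentration giving 50% protection from virus-induced cytopathogenicity, read by MTT. Values are means of three separate experiments run in triplicate. The ratio is EC50(Y181C)/EC50(wt).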

[2] = Cytotoxicity against human MT4 cells by MTT assay; format: cell-based
How it was run: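 Uninfected (mock-infected) MT-4 cells were exposed to compound and viability was read by MTT. CC50 is the concentration cutting viability by 50%. Values are means of three separate experiments, with triplicate samples varying by less than 10%.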

[3] = tested on: Human immunodeficiency virus 1; experiment: Antiviral activity against HIV1 3B infected in human MT4 cells assessed as inhibition of virus-induced cytopathogenicity by MTT assay; format: functional, organism-based; details: Human immunodeficiency virus 1, 3B
How it was run: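 MT-4 cells infected with HIV-1 and read by MTT viability. EC50 is the concentration giving 50% protection of cells from virus-induced cytopathogenicity. Values are means of three separate experiments, with variation among triplicate samples under 10%.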

[4] = target: Human immunodeficiency virus type 1 reverse transcriptase (Human immunodeficiency virus 1, UniProt Q72547); experiment: Inhibition of wild-type HIV1 reverse transcriptase
[5] = tested on: Human immunodeficiency virus 1; experiment: Antiviral activity against HIV1 3B expressing reverse transcriptase Y181C mutant infected in human MT4 cells assessed as inhibition of virus-induced cytopathogenicity by MTT assay; format: functional, organism-based; details: Human immunodeficiency virus 1, 3B; how it was run: as §1
[6] = tested on: Human immunodeficiency virus 1; experiment: Antiviral activity against HIV1 3B expressing reverse transcriptase K103N/Y181C double mutant infected in human MT4 cells assessed as inhibition of virus-induced cytopathogenicity by MTT assay; format: functional, organism-based
[7] = Selectivity index, ratio of CC50 for human MT4 cells to EC50 for HIV1 3B; format: toxicity, cell-based; details: read-out: Ratio CC50/EC50
How it was run: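 Computed as CC50/EC50. Both come from MTT readings in MT-4 cells: CC50 is 50% viability loss in mock-infected cells, and EC50 is 50% protection from HIV-1-induced cytopathogenicity. Each is the mean of three experiments.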

Row | SMILES | Ratio EC50 [1] | CC50 [2] [nM] | EC50 [3] [nM] | IC50 [4] [nM] | EC50 [5] [nM] | Activity [6] | selectivity ratio [7]
1 | O=C1c2ccccc2C(=O)N1CCOC(=S)N(C(=O)c1cccnc1Cl)c1ccc(Br)cc1 | 11 | > 100000 | 200 | 700 | 2300 | inactive | > 500
2 | Cc1ccc2c(c1)C(=O)N(CCOC(=S)N(C(=O)c1ccc(Cl)cc1)c1ccc([N+](=O)[O-])cc1)C2=O |  | > 100000 | 40 | 300 |  |  | > 2500
3 | O=C1c2ccccc2C(=O)N1CCOC(=S)N(C(=O)c1cccc(Cl)c1Cl)c1ccc(Cl)cc1 | 42 | 54000 | 100 |  | 4200 | inactive | 540
4 | O=C1c2ccccc2C(=O)N1CCOC(=S)N(C(=O)c1ccc([N+](=O)[O-])cc1)c1ccc(Cl)cc1 | 433 | > 100000 | 60 |  | 26000 | inactive | > 1670
